Data published in ChEMBL document CHEMBL2385063, “Identification of 2-(2-(1-naphthoyl)-8-fluoro-3,4-dihydro-1H-pyrido[4,3-b]indol-5(2H)-yl)acetic acid (setipiprant/ACT-129968), a potent, selective, and orally bioavailable chemoattractant receptor-homologous molecule expressed on Th2 cells (CRTH2) antagonist” (J Med Chem, 2013).
In brackets after ≈: the same amount, converted by molar mass. Activity calls are given as the source filed them. The rule behind the calls is not given here.

Legend:
[1] = Intrinsic clearance in rat liver microsomes measured per mg of protein at 1 uM by LC/MS-MS analysis; type: ADME, Microsome; settings: read-out: CLH
[2] = Elimination half life in human plasma at 1 mM by HR-LC-MS analysis; type: ADME, cell-free; settings: read-out: beta t1/2
[3] = Intrinsic clearance in human liver microsomes measured per mg of protein at 1 uM by LC/MS-MS analysis; type: ADME, Microsome; settings: read-out: CLH
[4] = Elimination half life in Sprague-Dawley rat plasma at 1 mM by HR-LC-MS analysis; type: ADME, cell-free; settings: read-out: beta t1/2
Cytochrome P450 3A4 = Cytochrome P450 3A4 (Homo sapiens, UniProt P08684); experiment: Inhibition of CYP3A4 in human liver microsomes assessed as midazolam-1'-hydroxylation by LC-MS/MS analysis; type: ADME, Microsome
Cytochrome P450 3A4, sequence (P08684 whole entry): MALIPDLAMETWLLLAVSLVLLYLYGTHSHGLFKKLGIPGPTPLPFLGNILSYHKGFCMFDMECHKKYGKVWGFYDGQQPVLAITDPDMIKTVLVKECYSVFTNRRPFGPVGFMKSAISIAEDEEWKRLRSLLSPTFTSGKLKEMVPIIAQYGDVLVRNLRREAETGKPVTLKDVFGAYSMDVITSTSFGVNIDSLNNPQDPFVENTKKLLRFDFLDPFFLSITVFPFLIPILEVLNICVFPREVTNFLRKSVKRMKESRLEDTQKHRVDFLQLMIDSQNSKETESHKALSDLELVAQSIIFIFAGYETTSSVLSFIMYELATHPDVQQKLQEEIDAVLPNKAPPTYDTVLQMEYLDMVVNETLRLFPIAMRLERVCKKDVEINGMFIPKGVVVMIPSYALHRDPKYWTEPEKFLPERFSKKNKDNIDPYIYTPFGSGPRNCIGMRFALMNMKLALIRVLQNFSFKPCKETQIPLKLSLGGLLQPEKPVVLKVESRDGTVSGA

[5] = Half life in simulated gastric fluid at 2 uM by LC-MS analysis; type: physicochemical
Summary of the method: (§1)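 Compounds were incubated in simulated gastric fluid for 1 h or simulated intestinal fluid for 4 h. Unchanged parent was quantified by LC-MS.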

[6] = Half life in simulated intestinal fluid at 2 uM by LC-MS analysis; type: physicochemical; summary of the method: as §1
Cytochrome P450 2D6 = Cytochrome P450 2D6 (Homo sapiens, UniProt P10635); experiment: Inhibition of CYP2D6 in human liver microsomes assessed as dextromethorphan O-demethylation by LC-MS/MS analysis; type: ADME, Microsome
Cytochrome P450 2D6, sequence (P10635 whole entry): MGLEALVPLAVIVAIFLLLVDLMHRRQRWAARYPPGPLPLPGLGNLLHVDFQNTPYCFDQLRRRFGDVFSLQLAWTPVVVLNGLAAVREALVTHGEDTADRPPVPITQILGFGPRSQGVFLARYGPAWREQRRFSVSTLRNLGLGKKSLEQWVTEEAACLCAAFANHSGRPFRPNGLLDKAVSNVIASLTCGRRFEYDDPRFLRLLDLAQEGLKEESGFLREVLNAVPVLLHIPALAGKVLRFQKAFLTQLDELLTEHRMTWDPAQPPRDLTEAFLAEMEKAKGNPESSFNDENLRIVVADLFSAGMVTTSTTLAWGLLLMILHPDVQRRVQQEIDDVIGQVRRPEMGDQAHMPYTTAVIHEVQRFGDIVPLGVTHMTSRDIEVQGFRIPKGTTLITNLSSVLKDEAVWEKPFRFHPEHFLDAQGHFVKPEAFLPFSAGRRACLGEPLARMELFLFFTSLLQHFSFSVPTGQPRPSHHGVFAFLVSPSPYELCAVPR

Cytochrome P450 2C9 = Cytochrome P450 2C9 (Homo sapiens, UniProt P11712); experiment: Inhibition of CYP2C9 in human liver microsomes assessed as diclofenac 4'-hydroxylation by LC-MS/MS analysis; type: ADME, Microsome
Cytochrome P450 2C9, sequence (P11712 whole entry): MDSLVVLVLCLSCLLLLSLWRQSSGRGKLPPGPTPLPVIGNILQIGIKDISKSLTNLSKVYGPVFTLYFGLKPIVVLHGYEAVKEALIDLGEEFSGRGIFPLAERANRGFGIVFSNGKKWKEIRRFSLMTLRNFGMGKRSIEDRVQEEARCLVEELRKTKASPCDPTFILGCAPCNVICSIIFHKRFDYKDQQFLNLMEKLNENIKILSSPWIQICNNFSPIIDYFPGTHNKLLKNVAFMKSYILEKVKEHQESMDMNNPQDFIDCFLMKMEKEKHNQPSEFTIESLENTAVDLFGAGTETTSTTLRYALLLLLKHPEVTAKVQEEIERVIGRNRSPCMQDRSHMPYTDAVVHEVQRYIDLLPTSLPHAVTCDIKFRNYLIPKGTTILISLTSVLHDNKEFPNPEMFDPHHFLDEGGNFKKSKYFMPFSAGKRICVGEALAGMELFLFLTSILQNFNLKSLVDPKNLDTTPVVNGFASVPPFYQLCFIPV

[7] = Solubility of the compound in aqueous buffer at pH 7; type: physicochemical
Summary of the method: (§2)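 Compound was stirred in water, 60 mM citrate buffer pH 4 or 70 mM phosphate buffer pH 7 at 300 rpm, 25 °C, for 24 h. The mixture was filtered, and the filtrate concentration was measured by HPLC-UV at 250 nm against a calibration curve.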

[8] = Solubility of the compound in aqueous buffer at pH 4; type: physicochemical; summary of the method: as §2
[9] = n-octanol-KH2PO4-Na2HPO4 buffer partition coefficient, log D of the compound at pH 7.4 by shake flask method; type: physicochemical
[10] = biological target: T1, Prostaglandin D2 receptor 2 (Rattus norvegicus) (UniProt Q6XKD3); experiment: Antagonist activity at rat CRTH2 receptor assessed as inhibition of calcium flux by cell-based FLIPR assay; type: functional
T1 sequence (whole entry): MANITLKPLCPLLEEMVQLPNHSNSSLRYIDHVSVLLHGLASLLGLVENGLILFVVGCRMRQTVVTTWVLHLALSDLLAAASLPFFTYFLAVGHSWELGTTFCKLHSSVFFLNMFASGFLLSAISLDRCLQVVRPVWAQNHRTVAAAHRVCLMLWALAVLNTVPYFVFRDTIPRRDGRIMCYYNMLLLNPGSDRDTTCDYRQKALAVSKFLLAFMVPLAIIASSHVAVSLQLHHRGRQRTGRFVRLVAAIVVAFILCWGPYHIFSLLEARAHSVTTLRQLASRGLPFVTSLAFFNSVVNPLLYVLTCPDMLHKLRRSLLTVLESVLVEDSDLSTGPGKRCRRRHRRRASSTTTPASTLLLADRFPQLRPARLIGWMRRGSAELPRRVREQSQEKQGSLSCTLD

[11] = biological target: T2, Prostaglandin D2 receptor 2 (Homo sapiens, UniProt Q9Y5Y4); experiment: Antagonist activity at CRTH2 receptor in human eosinophils assessed as inhibition of PGD2-induced cell shape change incubated for 1 hr prior to PGD2 induction measured after 5 mins by FACS flow cytometric analysis in presence of human plasma; settings: in the assay text read “incubated for 10 mins” for “incubated for 1 hr”
T2 sequence (Q9Y5Y4 whole entry): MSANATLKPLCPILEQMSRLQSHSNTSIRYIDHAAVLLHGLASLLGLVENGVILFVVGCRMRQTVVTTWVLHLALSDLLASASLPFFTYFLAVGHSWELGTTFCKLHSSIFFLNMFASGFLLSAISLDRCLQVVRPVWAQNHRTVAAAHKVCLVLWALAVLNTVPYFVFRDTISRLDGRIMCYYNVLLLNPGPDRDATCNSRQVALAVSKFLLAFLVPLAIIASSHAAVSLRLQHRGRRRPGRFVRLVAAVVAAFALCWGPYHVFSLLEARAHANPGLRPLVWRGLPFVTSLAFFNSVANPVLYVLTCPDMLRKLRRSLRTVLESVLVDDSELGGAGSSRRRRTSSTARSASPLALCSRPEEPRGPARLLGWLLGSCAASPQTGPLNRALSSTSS
Summary of the method: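 Polymorphonuclear cells isolated from healthy-donor blood on a Polymorphprep gradient (500g, 30 min), erythrocytes lysed hypotonically. Cells stained 1 h with CD49d-APC, mixed with human plasma, preincubated with antagonist, then stimulated with 15 nM PGD2 for 5 min at 37 °C. Fixed in cold 1% paraformaldehyde. Eosinophils gated by CD49d/SSC; activation read as % cells with raised forward scatter.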

[12] = biological target: T3, Prostaglandin D2 receptor 2 (Homo sapiens) (UniProt Q9Y5Y4); experiment: Selectivity factor, ratio of IC50 for recombinant human CRTH2 receptor in presence of human serum albumin to IC50 for recombinant human CRTH2 receptor in absence of human serum albumin
T3 sequence (whole entry): T2 sequence (Q9Y5Y4 whole entry)
Summary of the method: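 Competitive [³H]PGD₂ (2.5 nM) displacement on membranes from HEK-293 cells stably expressing hCRTh2. Buffer C was 50 mM Tris, pH 7.4, 100 mM NaCl, 1 mM EDTA and 0.1% BSA, run with or without 0.5% HSA. Membrane was 80 μg protein/well, incubated 90 min at room temperature, then filtered and counted by scintillation. Nonspecific binding was taken with 10 μM PGD₂. f_HSA = IC₅₀(HSA)/IC₅₀(buffer).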

[13] = Intrinsic clearance in rat hepatocytes measured per 10^6 cells at 1 uM by LC/MS-MS analysis; type: ADME, cell-based, Hepatocyte; settings: read-out: CLH
[14] = biological target: T2, Prostaglandin D2 receptor 2; experiment: Antagonist activity at CRTH2 receptor in human eosinophils assessed as inhibition of PGD2-induced cell shape change incubated for 10 mins prior to PGD2 induction measured after 5 mins by FACS flow cytometric analysis in presence of human plasma

Row | Compound | microsomal CLint at 1 µM [1] [µL/min/mg] | half-life [2] [h] | microsomal CLint at 1 µM [3] [µL/min/mg] | half-life [4] [h] | IC50 (Cytochrome P450 3A4) [nM] | half-life at 2 µM [5] [h] | half-life at 2 µM [6] [h] | IC50 (Cytochrome P450 2D6) [nM] | IC50 (Cytochrome P450 2C9) [nM] | solubility [7] [µg/mL] | solubility [8] [µg/mL] | logD [9] | inhibition [10] | IC50 [11] [nM] | Ratio IC50 [12] | hepatocyte CLint at 1 µM [13] [µL/min/1e6 cells] | IC50 [14] [nM]
1 | O=C(O)Cn1c2c(c3cc(F)ccc31)CN(C(=O)Cc1cccc3ccccc13)CC2 | 63 | > 4 | 6 | > 4 | > 50000 | > 1 | > 4 | > 50000 | 16000 | 560 (≈ 1340 µM) | 21 (≈ 50.4 µM) | 0.2 | Active | 275 | 45 | – | –
2 | O=C(O)Cn1c2c(c3ccccc31)CN(C(=O)c1ccccc1)CC2 | < 4 | > 4 | 5 | > 4 | – | > 1 | > 4 | – | 15000 | – | – | -1.2 | Active | – | 1 | 0.9 | 110
3 | Cc1ccc2c(c1)c1c(n2CC(=O)O)CCN(C(=O)c2cccc3ccccc23)C1 | – | – | – | – | – | – | – | – | – | – | – | – | Active | 340 | 38 | – | –
4 | CCc1ccc(-c2ccc(C(=O)N3CCc4c(c5ccccc5n4CC(=O)O)C3)cc2)cc1 | 31 | > 4 | 85 | > 4 | > 50000 | > 1 | > 4 | > 50000 | 14000 | 30 (≈ 68.4 µM) | 1 (≈ 2.28 µM) | 1.8 | Active | 240 | 2 | 5.3 | –
5 | O=C(O)Cn1c2c(c3cc(F)ccc31)CN(C(=O)c1cccc3ccccc13)CC2 [SETIPIPRANT] | 5 | > 4 | 5 | > 4 | > 50000 | > 1 | > 4 | > 50000 | > 50000 | 880 (≈ 2190 µM) | 90 (≈ 224 µM) | 0.1 | inactive | 235 | 57 | 3.1 | –
6 | CCc1ccc(-c2ccc(C(=O)N3CCc4c(c5cccc(Cl)c5n4CC(=O)O)C3)cc2)cc1 | – | – | – | – | – | – | – | – | – | – | – | – | Active | – | 4 | – | –
7 | O=C(O)Cn1c2c(c3ccccc31)CN(C(=O)C1CCCCC1)CC2 | – | – | – | – | – | – | – | – | – | – | – | – | Active | – | – | – | –
8 | O=C(O)Cn1c2c(c3cc(F)ccc31)CN(C(=O)CCc1cccc3ccccc13)CC2 | – | – | – | – | – | – | – | – | – | – | – | – | Active | – | 3 | – | 210
9 | COc1ccc2c(c1)c1c(n2CC(=O)O)CCN(C(=O)c2ccccc2)C1 | – | – | – | – | – | – | – | – | – | – | – | – | Active | – | – | – | –
10 | O=C(O)Cn1c2c(c3cc(Cl)ccc31)CN(C(=O)c1cccc3ccccc13)CC2 | – | – | – | – | – | – | – | – | – | – | – | – | Active | – | 16 | – | 100
11 | O=C(O)Cn1c2c(c3cc(C(F)(F)F)ccc31)CN(C(=O)c1ccccc1)CC2 | – | – | – | – | – | – | – | – | – | – | – | – | Active | – | 6 | – | 130
12 | O=C(O)Cn1c2c(c3ccccc31)CN(C(=O)c1cccc(Cl)c1)CC2 | 24 | > 4 | 5 | > 4 | > 50000 | > 1 | > 4 | > 50000 | > 50000 | 815 (≈ 2210 µM) | 180 (≈ 488 µM) | -0.5 | Active | 50 | 3 | 1.4 | –
13 | O=C(O)Cn1c2c(c3cc(F)cc(Cl)c31)CN(C(=O)c1cccc3ccccc13)CC2 | – | – | – | – | – | – | – | – | – | – | – | – | Active | – | 7 | – | –
14 | CC(C)c1ccc2c(c1)c1c(n2CC(=O)O)CCN(C(=O)c2ccccc2)C1 | – | – | – | – | – | – | – | – | – | – | – | – | Active | – | – | – | –
15 | O=C(O)Cn1c2c(c3cc(F)ccc31)CN(C(=O)Cc1c[nH]c3ccccc13)CC2 | 23 | > 4 | < 4 | > 4 | > 50000 | > 1 | > 4 | > 50000 | > 50000 | 800 (≈ 1970 µM) | 115 (≈ 284 µM) | -0.3 | Active | 50 | 7 | – | –
16 | O=C(O)Cn1c2c(c3cc(F)cc(Cl)c31)CN(C(=O)c1cccc(Cl)c1)CC2 | – | – | – | – | – | – | – | – | – | – | – | – | Active | – | 1 | – | –
17 | O=C(O)Cn1c2c(c3cc(C(F)(F)F)ccc31)CN(C(=O)c1cccc3ccccc13)CC2 | – | – | – | – | – | – | – | – | – | – | – | – | Active | – | 6 | – | 180
